Data set [1] deals with Enterococcus faecalis. The data set is described as follows: Antibacterial activity against vancomycin and teicoplanin-resistant Enterococcus faecalis 15376 harboring vanA gene after 18 hrs by broth microdilution method. In kind it is functional. As to conditions: Enterococcus faecalis, 15376, 18 h. For orientation: In broth dilution the organism is exposed to a series of concentrations in liquid medium.

The subject of data set [2] is Enterococcus faecalis. The experiment in a line: Bactericidal activity against vancomycin and teicoplanin-resistant Enterococcus faecalis 15376 harboring vanA gene after overnight incubation. It counts as functional.
The subject of data set [3] is Influenza A virus. The experiment in a line: Antiviral activity against Influenza A virus (A/Puerto Rico/8/34(H1N1)) assessed as inhibition of virus-induced cytopathic effect at highest concentration by cell-based assay. It counts as functional, organism-based. Conditions: A/Puerto Rico/8/1934(H1N1). In outline:
(§1)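 Virus-induced cytopathic effect is scored visually in infected cell cultures. EC50 is defined as the compound concentration producing 50% inhibition of the CPE. A compound is recorded as not active when there is no inhibition at the highest concentration tested or at a subtoxic concentration.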

Data set [4] concerns Influenza A virus. The data set is described as follows: Antiviral activity against Influenza A virus (A/Puerto Rico/8/34(H1N1)) assessed as cell viability at subtoxic concentration by cell-based MTS assay. It counts as functional, organism-based. As to conditions: A/Puerto Rico/8/1934(H1N1). Background: Tetrazolium dyes change colour on reduction, which living cells bring about.

Data set [5] concerns H3N2 subtype. The experiment in a line: Antiviral activity against Influenza A virus (A/Hong Kong/7/87(H3N2)) assessed as inhibition of virus-induced cytopathic effect at highest concentration by cell-based assay. In kind it is functional, organism-based. As to conditions: A/Hong Kong/7/1987(H3N2). The gist of the method:
as §1

For data set [6], the system named is H3N2 subtype. The experiment in a line: Antiviral activity against Influenza A virus (A/Hong Kong/7/87(H3N2)) assessed as cell viability at subtoxic concentration by cell-based MTS assay. It counts as functional, organism-based. Conditions: A/Hong Kong/7/1987(H3N2).
Data set [7] deals with Influenza B virus. The data set is described as follows: Antiviral activity against Influenza B virus (B/Hong Kong/5/72) assessed as inhibition of virus-induced cytopathic effect at highest concentration by cell-based assay. In kind it is functional. Conditions: B/Hong Kong/05/1972. The gist of the method: as §1
In data set [8] the test system is Influenza B virus. The data set is described as follows: Antiviral activity against Influenza B virus (B/Hong Kong/5/72) assessed as cell viability at subtoxic concentration by cell-based MTS assay. In kind it is functional. Conditions: B/Hong Kong/05/1972.
The subject of data set [9] is Bacillus subtilis. The experiment in a line: Antibacterial activity against Bacillus subtilis ATCC 6633 after 18 hrs by broth microdilution method. It counts as functional. Conditions: ATCC 6633, 18 h.
In data set [10] the test system is Bacillus subtilis. The experiment in a line: Bactericidal activity against Bacillus subtilis ATCC 6633 after overnight incubation. In kind it is functional.
The test system of data set [11] is Staphylococcus aureus. The data set is described as follows: Antibacterial activity against methicillin-sensitive Staphylococcus aureus ATCC 33591 after 18 hrs by broth microdilution method. In kind it is functional. As to conditions: ATCC 33591, 18 h.
Data set [12] deals with Staphylococcus aureus. The experiment in a line: Bactericidal activity against methicillin-sensitive Staphylococcus aureus ATCC 33591 after overnight incubation. It counts as functional.
Data set [13] has as its system Staphylococcus aureus. The experiment in a line: Antibacterial activity against methicillin-sensitive Staphylococcus aureus ATCC 29213 after 18 hrs by broth microdilution method. As to conditions: ATCC 29213, 18 h. In kind it is functional.
For data set [14], the system named is Staphylococcus aureus. The experiment in a line: Bactericidal activity against methicillin-sensitive Staphylococcus aureus ATCC 29213 after overnight incubation. In kind it is functional.
Data set [15] deals with Staphylococcus epidermidis. The experiment in a line: Antibacterial activity against biofilm of Staphylococcus epidermidis ATCC 35984 after 18 hrs by broth microdilution method. It counts as functional. As to conditions: RP62A.
Data set [16] deals with Staphylococcus epidermidis. The data set is described as follows: Bactericidal activity against biofilm of Staphylococcus epidermidis ATCC 35984 after overnight incubation. It counts as functional. As to conditions: RP62A.
Data set [17] concerns Staphylococcus epidermidis. The data set is described as follows: Antibacterial activity against Staphylococcus epidermidis after 18 hrs by broth microdilution method. It counts as functional.
Data set [18] concerns Staphylococcus epidermidis. The experiment in a line: Bactericidal activity against Staphylococcus epidermidis after overnight incubation. In kind it is functional.
Data set [19] deals with Enterococcus faecalis. The data set is described as follows: Antibacterial activity against vancomycin and teicoplanin-sensitive Enterococcus faecalis ATCC 29212 after 18 hrs by broth microdilution method. It counts as functional. As to conditions: ATCC 29212, 18 h.
For data set [20], the system named is Enterococcus faecalis. The data set is described as follows: Bactericidal activity against vancomycin and teicoplanin-sensitive Enterococcus faecalis ATCC 29212 after overnight incubation. It counts as functional.
Data set [21] relates to Enterococcus faecalis. The data set is described as follows: Antibacterial activity against vancomycin-resistant and teicoplanin-sensitive Enterococcus faecalis ATCC 51299 harboring vanB gene after 18 hrs by broth microdilution method. It counts as functional. Conditions: ATCC 51299, 18 h.
For data set [22], the system named is Enterococcus faecalis. The data set is described as follows: Bactericidal activity against vancomycin-resistant and teicoplanin-sensitive Enterococcus faecalis ATCC 51299 harboring vanB gene after overnight incubation. In kind it is functional.
A short description of data set [23]: Octanol-aqueous buffer partition coefficient, log P at pH 7 by shake-flask method. It counts as physicochemical.
Data set [24] relates to Influenza A virus. The experiment in a line: Antiviral activity against Influenza A virus (A/Puerto Rico/8/34(H1N1)) assessed as inhibition of virus-induced cytopathic effect by cell-based assay. In kind it is functional, organism-based, A/Puerto Rico/8/1934(H1N1). Conditions: Influenza A virus, A/Puerto Rico/8/1934(H1N1). In outline:
as §1
On the technique in general: Cytopathic effects are the visible damage that an infection or toxin causes in cultured cells.

For data set [25], the system named is Influenza A virus. The experiment in a line: Antiviral activity against Influenza A virus (A/Puerto Rico/8/34(H1N1)) assessed as cell viability by cell-based MTS assay. It counts as functional, organism-based. Conditions: A/Puerto Rico/8/1934(H1N1). The gist of the method: (§2)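 Cell-based influenza assay. The read-out is cell viability by the colorimetric formazan-based MTS assay. EC50 is the concentration giving 50% inhibition of the virus-induced cytopathic effect.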

The subject of data set [26] is H3N2 subtype. The experiment in a line: Antiviral activity against Influenza A virus (A/Hong Kong/7/87(H3N2)) assessed as inhibition of virus-induced cytopathic effect by cell-based assay. In kind it is functional, organism-based. As to conditions: A/Hong Kong/7/1987(H3N2). In outline:
as §1

Data set [27] concerns H3N2 subtype. The data set is described as follows: Antiviral activity against Influenza A virus (A/Hong Kong/7/87(H3N2)) assessed as cell viability by cell-based MTS assay. Conditions: A/Hong Kong/7/1987(H3N2). It counts as functional, organism-based. The gist of the method: as §2
The test system of data set [28] is Influenza B virus. The experiment in a line: Antiviral activity against Influenza B virus (B/Hong Kong/5/72) assessed as inhibition of virus-induced cytopathic effect by cell-based assay. It counts as functional. As to conditions: B/Hong Kong/05/1972. In outline: as §1
The test system of data set [29] is Influenza B virus. The data set is described as follows: Antiviral activity against Influenza B virus (B/Hong Kong/5/72) assessed as cell viability by cell-based MTS assay. It counts as functional. Conditions: B/Hong Kong/05/1972. The gist of the method:
as §2

≈ marks a conversion by molar mass, not a printed value. Calls of active or inactive are those of the source. A value given as a limit tells only on which side of the number the result lay.

As to `CCCCCCCCCCOCc1cn([C@H]2C(=O)N[C@@H]3Cc4ccc(c(Cl)c4)Oc4cc5cc(c4O)Oc4ccc(cc4Cl)[C@@H](O[C@@H]4O[C@H](CO)[C@@H](O)[C@H](O)[C@H]4NC(C)=O)[C@@H]4NC(=O)[C@H](NC(=O)[C@@H]5NC(=O)[C@@H](NC3=O)c3cc(O)cc(c3)Oc3cc2ccc3O)c2ccc(O)c(c2)-c2c(O)cc(O)cc2[C@H](C(=O)OC)NC4=O)nn1`, the MIC is 2 µg/mL (≈ 1.22 µM) in [1]; 2 µg/mL (≈ 1.22 µM) in data set [9]; 0.5 µg/mL (≈ 0.305 µM) in data set [11]; 1 µg/mL (≈ 0.61 µM) in data set [13]; 1 µg/mL (≈ 0.61 µM) in data set [15]; 1 µg/mL (≈ 0.61 µM) in data set [17]. In addition, the MIC in [19] and in data set [21] was 2 µg/mL (≈ 1.22 µM) throughout. The MBC in data set [2] is 256 µg/mL (≈ 156 µM); in [10], 4 µg/mL (≈ 2.44 µM); in data set [12], 0.5 µg/mL (≈ 0.305 µM); in data set [14], 1 µg/mL (≈ 0.61 µM); in data set [16] it was 1 µg/mL (≈ 0.61 µM); in data set [18], 1 µg/mL (≈ 0.61 µM). The MBC in [20] stood at 256 µg/mL (≈ 156 µM); in data set [22], 128 µg/mL (≈ 78.1 µM). Besides, the inhibition entry in data set [3], in [4], in data set [5], in data set [6], in data set [7] and in data set [8] was “inactive” in each case.

As a reminder, the logD is lipophilicity at a set pH, counting ionised and neutral species. Read a high logD as higher lipophilicity. Regarding `COC(=O)[C@@H]1NC(=O)[C@H]2NC(=O)[C@H](NC(=O)[C@@H]3NC(=O)[C@H]4NC(=O)[C@H](NC(=O)[C@H](N=[N+]=[N-])c5ccc(O)c(c5)Oc5cc4cc(O)c5C)[C@H](O)c4ccc(cc4)Oc4cc3cc(c4O)Oc3ccc(cc3)[C@H]2O)c2ccc(O)c(c2)-c2c(O)cc(O)cc21`, the inhibition entry in [7] and in data set [8] was “inactive” in each case. In data set [23], this compound yielded a logD of 0.29.

One may read the EC50 as the midpoint of the concentration-response curve. With `CCCCCCCCCCOCc1cn([C@H]2C(=O)N[C@H]3C(=O)N[C@H](C(=O)N[C@H]4C(=O)N[C@H]5C(=O)N[C@H](C(=O)N[C@@H](C(=O)OC)c6cc(O)cc(O)c6-c6cc5ccc6O)[C@H](O)c5ccc(cc5)Oc5cc4cc(c5O)Oc4ccc(cc4)[C@H]3O)c3cc(O)c(C)c(c3)Oc3cc2ccc3O)nn1`, the MIC in data set [1], in [9], in [11], in [13], in data set [15] and in data set [17] was above 256 µg/mL throughout. The MIC in data set [19] and in data set [21] was above 256 µg/mL in each case. Also, the EC50 was found to be 0.1 µM in [24]; 0.1 µM in [25]; 0.2 µM in data set [26]; 0.5 µM in data set [27]; 200 nM in data set [28]; 200 nM in data set [29].

`COC(=O)[C@@H]1NC(=O)[C@H]2NC(=O)[C@H](NC(=O)[C@@H]3NC(=O)[C@H]4NC(=O)[C@@H](Cc5ccc(c(Cl)c5)Oc5cc3cc(c5O)Oc3ccc(cc3Cl)[C@H]2O)NC(=O)[C@H](N=[N+]=[N-])c2ccc(O)c(c2)Oc2cc(O)cc4c2)c2ccc(O)c(c2)-c2c(O)cc(O)cc21` [METHYL ESTER OF AZIDO TEICOPLANIN AGLYCON]: the MIC in data set [1] amounted to 128 µg/mL (≈ 103 µM); in [9] it was 2 µg/mL (≈ 1.61 µM); in data set [11], 64 µg/mL (≈ 51.7 µM); in data set [13] it was 64 µg/mL (≈ 51.7 µM); in data set [15], 64 µg/mL (≈ 51.7 µM); in data set [17], 64 µg/mL (≈ 51.7 µM). Besides, the MIC in [19] and in [21] was 128 µg/mL (≈ 103 µM) throughout. For the same compound, the MBC in data set [2] amounted to 256 µg/mL (≈ 207 µM); in data set [10] it was 4 µg/mL (≈ 3.23 µM); in data set [12], 256 µg/mL (≈ 207 µM); in data set [14], 256 µg/mL (≈ 207 µM); in data set [16] it was 256 µg/mL (≈ 207 µM); in [18], 256 µg/mL (≈ 207 µM). The MBC in data set [20] and in [22] was 256 µg/mL (≈ 207 µM) throughout. In addition, the inhibition entry in [3], in data set [4], in data set [5], in data set [6], in data set [7] and in [8] was “inactive” each time.

As to `COC(=O)[C@H]1NC(=O)[C@H]2NC(=O)[C@H](NC(=O)[C@@H]3NC(=O)[C@H]4NC(=O)[C@H](NC(=O)[C@H](N=[N+]=[N-])c5ccc(O)c(c5)Oc5cc4cc(O)c5C)[C@H](O)c4ccc(cc4)Oc4cc3cc(c4O)Oc3ccc(cc3)[C@H]2O)c2ccc(O)c(c2)-c2c(O)cc(O)cc21`, the EC50 was 9 µM in data set [24], 8.8 µM in data set [25], 20 µM in [26] and 9.2 µM in [27].

Values taken from ChEMBL document CHEMBL1156074, “Diazo transfer-click reaction route to new, lipophilic teicoplanin and ristocetin aglycon derivatives with high antibacterial and anti-influenza virus activity: an aggregation and receptor binding study” (J Med Chem, 2009).
